ALR H2O2 inh = inhibitors of human sulfhydryl oxidase ALR. purified ALR, DTT oxidation, H2O2 HRP-luminol luminescence. inhibition, % (test concentration not listed). actives 3.8% (n = 290,000). AID 485317;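 active = mean replicate inhibition above about 79%, with every replicate also reaching it, limit read from the data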
Target sequence (P55789 whole entry, looked up): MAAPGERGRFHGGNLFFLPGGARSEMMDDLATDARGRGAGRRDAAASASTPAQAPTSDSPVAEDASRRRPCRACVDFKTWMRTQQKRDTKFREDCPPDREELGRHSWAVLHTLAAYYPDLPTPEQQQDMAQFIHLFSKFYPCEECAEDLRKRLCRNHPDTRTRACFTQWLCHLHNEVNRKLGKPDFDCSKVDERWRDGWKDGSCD
T cell modulator = T cell immune modulation candidate; AID 2052; response (vesicle binding), % at 7 µM; actives 0.068% (n = 330,000); 2C CD8+ T cell-vesicle binding, flow cytometry; active compounds read low;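 active = response, share of CD8 T cells binding vesicles, and their 90th percentile fluorescence all below set limits, cut at about 80% in these data, passing the limit was not always enough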;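 note: values below 100% mean blocked vesicle binding to the CD8+ T cells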
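Material: 2C TCR transgenic mouse naive CD8+ T cells, MACS-purified. Also added: QL9-charged Drosophila Ld/ICAM-1/B7-1 vesicles. Timing: binding 1.5 h at 37 °C. Measured by: high-throughput flow cytometry with anti-B7-1 and anti-CD8 staining. Read-out: percent CD8+ FL2 mean versus row control. Controls: Unloaded micro-vesicles (low), QL9 vesicles with 0.7% DMSO (high).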
N-glyco inh = N-linked glycosylation inhibition; reporter increase, % at 12.5 µM; actives 0.23% (n = 360,000); D54 ERlucT glycosylation luciferase reporter, 24 h; percent of 100 nM tunicamycin response;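 active = mean luciferase reporter signal, scaled so untreated is 0 and the glycosylation-blocking control 100, at or above a set limit in every replicate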;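 note: luciferase carries N-glycosylation sites so blocking glycosylation raises the light; 0% = median of neutral control wells and 100% = median of 100 nM tunicamycin wells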
* marks the source's active call; other numbers are inactive results; i = inactive; u = inconclusive; x = no result shown. Many of the other results were omitted from the sample, so hits are more common in it than they were.

SMILES	ALR H2O2 inh	T cell modulator	N-glyco inh
O=C(Nc1ccc(N2CCCC2)c(Cl)c1)c1ccc([N+](=O)[O-])o1	x	x	46*
CCCCn1c(NC(C)CC)nc2c1c(=O)[nH]c(=O)n2C (configuration not stated)	92*	118	2
CCCc1cc(=O)[nH]c(Nc2ccc(N3CCCCC3)cc2)n1	98*	i	0
CCOC(=O)C1=C[C@@H](C(C)(C)C)N(S(=O)(=O)c2ccc(C)cc2)[C@H]1c1ccc(Cl)c(Cl)c1	x	x	-13
N#Cc1cnn(-c2ccccc2)c1NC(=O)CN1CCN(c2ccccc2)CC1	97*	629	0
COc1ccc(CNC(=O)c2nccnc2CO)cc1	-12	204	1
N#Cc1ccc(OCC(=O)NCCCN2CCCC2=O)cc1	x	x	1
S=C(Nc1ccc(-c2nc3ccccc3[nH]2)cc1)Nc1cccnc1	10	433	-2
COc1ccc(-n2c(=O)c(CCC(=O)N3CCC(C)CC3)nc3ccccc32)cc1	x	302	-1
COc1ccc(Nc2ccc(Nc3ccc(OC)cc3)nn2)cc1	-11	607	1
O=C1CSC(c2ccc(F)c(F)c2)N1c1ccccc1F (configuration not stated)	98*	25	2
COc1cccc(NC(=O)NNC(=O)CN2C(=O)COc3ccccc32)c1	13	441	0
O=C(Nc1cccc(-c2nc3ccccc3s2)c1)c1cc(-n2cnnc2)ccc1Cl	-10	284	-1
CC(C)CC(=O)Nc1ccc(Oc2ccc(NC(=O)CC(C)C)cc2)cc1	-2	181	x
O=C(CSc1ccc2c(c1)OCCO2)NCc1ccco1	98*	308	1
Cc1ccc(NC(N)=S)cc1	46	195	1
COc1ccc(-c2nc(CN3CCC(C(=O)NC4CC4)CC3)c(C)o2)cc1OC	-4	131	3
COc1ccccc1NC(=O)c1ccccc1Nc1ccccc1	0	80	-4
CCOc1ccc(/C=N/N2C(C)CCCC2C)cc1OC (configuration not stated)	x	386	1
CC(C)C(c1nnnn1C1CCCC1)N1CCc2ccccc21 (configuration not stated)	99*	302	-4
COc1ccccc1/C=C/C(=O)NC(=S)NCC1CCCO1 (configuration not stated)	-1	298	-1
Cc1nnsc1-c1nnc(SCC(=O)c2ccc(C#N)cc2)n1C1CC1	29	185	0
COC(=O)C[C@H]1C[C@H]2c3cc(NC(=O)C4CCC4)ccc3O[C@H]2[C@H](CO)O1	x	x	1
OC[C@@H]1CN(Cc2ccncc2)C[C@H](n2cnc3c(NC4CCCC4)ncnc32)O1	x	x	0
Cc1cc(C(=O)CSc2nc(N)cc(=O)[nH]2)ccc1F	90*	99	4
SMILES	ALR H2O2 inh	T cell modulator	N-glyco inh
Cc1c(Cl)cccc1-n1c(-c2cccnc2)n[nH]c1=S	80*	215	0
CCNc1nc(NCC)n2c(SCC(=O)c3ccccc3F)nnc2n1	94*	303	-2
CCOc1ccc(NC(=O)CSc2nc3ccsc3c(=O)n2Cc2ccc(C(=O)O)cc2)cc1	x	x	1
O=C(Cc1ccccc1F)Nc1ccccc1N1CCCC1	98*	0	-3
Cc1nn(Cc2ccccc2)c2c1C(c1cccnc1)C(C#N)=C(N)O2 (configuration not stated)	95*	192	1
CCn1nc(C)c(CNC(=O)c2ccc(OC3CCN(Cc4ccccn4)CC3)cc2)c1C	-12	389	2
O=C(O)c1ccc(CN2C(=O)c3cccc4c([N+](=O)[O-])ccc(c34)C2=O)cc1	x	x	31*
CCc1ccc(-c2nc(CN3CCCC(C(=O)NCCc4ccc(OC)c(OC)c4)C3)c(C)o2)cc1 (configuration not stated)	x	188	-3
CC12CCC(C(=O)N/N=C/c3ccc(O)cc3)(OC1=O)C2(C)C (configuration not stated)	99*	293	2
CC(=O)c1ccc(C(=O)N2CCCC(Nc3ccccc3)C2)s1 (configuration not stated)	u	296	x
COc1ccc(C(=O)COc2ccc3c(C)cc(=O)oc3c2)cc1	-10	302	0
COc1cc(/C=N/NC(=O)CCn2c3ccccc3c3ccccc32)ccc1O	70	346	0
CCCc1cc(=O)[nH]c(SCC(=O)Nc2ccc(N3CCCCC3)cc2)n1	28	417	-1
COc1cc(/C=N\NC(=O)CC(=O)NCCc2ccccc2)ccc1O	99*	259	-1
COc1ccc(CC(=O)N2CCN=C2SCc2ccc([N+](=O)[O-])cc2)cc1	99*	i	-5
COc1ccc(CCC(=O)Nc2ccc(OC)c(S(=O)(=O)N3CCCCC3)c2)cc1	-2	109	0
O=C(CCN1C(=O)c2ccccc2C1=O)C1=NN[C@@H]2C(=O)N(c3ccc4c(c3)OCO4)C(=O)[C@H]12	x	496	1
COc1ccc(C(C)=O)cc1CN1C(=O)C(Cc2ccccc2)ON=C1c1ncccc1C (configuration not stated)	x	x	-1
O=C(NNc1nc2c(F)cc(F)cc2s1)C1COc2ccccc2O1 (configuration not stated)	x	267	2
CCc1cccc2sc(N3CCN(C(=O)c4ccc([N+](=O)[O-])o4)CC3)nc12	-19	379	5
CC(C)(C)N(Cc1ccc2c(c1)OCO2)C(=O)/C=C\S(=O)c1ccccc1 (configuration not stated)	x	x	-16
CC1(c2cnc(Nc3ccccc3)s2)CCC(=O)O1 (configuration not stated)	97*	444	0
Cc1ccc(CN2CCCC2(C)C(=O)NC(C)C)cc1 (configuration not stated)	x	x	1
COCCCNC(=O)CS(=O)Cc1nc(-c2cccc(OC)c2)oc1C (configuration not stated)	99*	305	0
C[C@H]1CN([C@@H](C)CO)C(=O)Cc2cc(NC(=O)CCC(F)(F)F)ccc2O[C@H]1CN(C)S(C)(=O)=O	-3	234	0
SMILES	ALR H2O2 inh	T cell modulator	N-glyco inh
Cc1ccc(C(=O)CCC(=O)Nc2cccc(C(F)(F)F)c2)cc1	-8	139	4
O=C(CSc1nc2ccccc2c(=O)[nH]1)c1ccc(O)cc1O	x	x	-3
Cc1nc(C#N)c(N/N=C/c2c(F)cccc2Cl)o1	98*	621	1
CN(C)c1ccc(C(=S)N2CCCCC2)cc1	-3	172	1
S=c1[nH]nc(-c2c[nH]c3ccccc23)o1	98*	176	0
CC1(CCC(=O)N2CCCC(Nc3ccc(F)cc3)C2)CC1 (configuration not stated)	98*	131	-1
COc1ccc([C@@H]2[C@@H](C(=O)C(C)(C)C)N3N=Cc4ccccc4[C@@H]3C23C(=O)OC(C)(C)OC3=O)cc1OC	8	374	-2
CN(C)c1ccc(CNC(=O)C2CCN(S(=O)(=O)c3ccc4c(c3)CCC(=O)N4)CC2)cc1	91*	i	5
Cc1cc(N2CCOCC2)c2c(N)c(C)cc(C)c2n1	99*	291	-3
CCOC(=O)N1CCC(NC(=O)CS(=O)(=O)Cc2nc(-c3cccc(OC)c3)oc2C)CC1	99*	239	-2

Bioassay records (PubChem)
